Sampled rows, rich in hits. Any-hit rate of the full collection: about 2.3%.
TRPC4 act – TRPC4 (mouse) channel activation; Q9QUQ5; HEK293 TRPC4beta/mu-opioid, Fluo4 calcium fluorescence; active compounds read high; B-score at 10 µM; 0.49% of 310,000 active;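 active = B-score above 5 SD of library B-scores, and initial fluorescence ratio not above library mean plus 5 SD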;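 also: positive B-score marks a calcium rise read as TRPC4 activation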
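System: HEK293 cells stably co-expressing mouse TRPC4beta and mu-opioid receptor; Schedule: Fluo4 dye loading 45 min at room temperature, 110 s recording; Detection: Fluo4 fluorescence, kinetic; Evaluation: B-scored integrated calcium fluorescence ratio; Controls: buffer (low) and maximal DAMGO (high).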
TRPC4 PAM – allosteric potentiators of mouse TRPC4 channel. Q9QUQ5. HEK293 TRPC4beta/mu-opioid, DAMGO EC20, Fluo-4 Ca2+ flux; active compounds read high. B-score at 10 µM. 0.42% of 310,000 active. AID 2227;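 active = B-score of calcium response area above 5 SD of library B-scores, with initial fluorescence ratio within 5 SD of library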;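 also: B-score of integrated fluorescence ratio over time as area under calcium response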
TRPC6 activator – activates the mouse TRPC6 cation channel | Q61143 | HEK293-TRPC6 membrane potential dye fluorescence; active compounds read high | B-score at 10 µM | 0.13% of 310,000 active | AID 2550;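 active = B-score of the integrated fluorescence ratio above library mean plus 3 SD, and starting fluorescence ratio within library mean plus 5 SD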;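 also: higher score means more depolarization so channel activation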
Target sequence (Q61143 whole entry, looked up): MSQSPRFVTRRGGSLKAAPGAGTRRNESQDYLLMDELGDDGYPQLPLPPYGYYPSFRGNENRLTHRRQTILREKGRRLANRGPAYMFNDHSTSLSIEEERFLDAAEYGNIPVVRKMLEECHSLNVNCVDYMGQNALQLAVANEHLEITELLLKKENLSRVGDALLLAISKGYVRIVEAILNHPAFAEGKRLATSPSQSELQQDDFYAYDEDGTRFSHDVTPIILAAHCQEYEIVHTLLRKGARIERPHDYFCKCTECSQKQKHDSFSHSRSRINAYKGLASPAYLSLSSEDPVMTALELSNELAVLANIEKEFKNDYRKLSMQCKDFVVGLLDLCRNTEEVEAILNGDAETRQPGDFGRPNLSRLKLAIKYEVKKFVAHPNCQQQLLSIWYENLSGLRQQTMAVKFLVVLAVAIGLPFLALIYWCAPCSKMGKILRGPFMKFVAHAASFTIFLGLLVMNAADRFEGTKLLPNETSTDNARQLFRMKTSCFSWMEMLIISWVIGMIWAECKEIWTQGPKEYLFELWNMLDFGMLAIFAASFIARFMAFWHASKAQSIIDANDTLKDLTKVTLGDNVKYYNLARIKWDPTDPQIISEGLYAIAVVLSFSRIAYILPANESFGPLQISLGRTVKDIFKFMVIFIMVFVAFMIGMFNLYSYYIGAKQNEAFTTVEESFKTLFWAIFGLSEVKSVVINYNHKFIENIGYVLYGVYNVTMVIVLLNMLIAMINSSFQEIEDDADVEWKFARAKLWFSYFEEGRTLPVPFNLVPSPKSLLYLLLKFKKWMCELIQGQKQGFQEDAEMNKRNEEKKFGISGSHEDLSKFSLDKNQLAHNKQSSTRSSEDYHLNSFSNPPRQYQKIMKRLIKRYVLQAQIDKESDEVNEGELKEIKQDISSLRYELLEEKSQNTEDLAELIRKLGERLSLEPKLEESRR
TRPC4 block – TRPC4 (mouse) channel inhibition; Q9QUQ5; HEK293 TRPC4beta/mu-opioid, DAMGO-evoked Fluo4 calcium flux; active compounds read low; B-score at 10 µM; 0.39% of 300,000 active;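 active = B-score over 3 SD under the library average, no early fluorescence shift, positive overall ratio signal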
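Material: HEK293 cells with stable TRPC4beta plus mu-opioid receptor expression; probe or stimulus: DAMGO in two steps, submaximal then maximal; technique: Fluo4 calcium fluorescence by kinetic imaging, 5 s 1 Hz baseline; measure: integrated fluorescence ratio relative to baseline, converted to per-well B score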
TRPC6 inhibitor – inhibitors of mouse TRPC6 channel; Q61143; HEK293-TRPC6, membrane potential dye, ACh-evoked depolarization; active compounds read low; B-score at 10 µM; 1.1% of 310,000 active;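 active = B-score under library mean minus 3 SD, initial fluorescence not abnormally high, positive integrated signal ratio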;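 also: B-score derived from integrated fluorescence ratio over the kinetic read; more negative B-score means stronger inhibition of depolarization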
TRPC4 sel inh 2 – second check of whether TRPC6 inhibitors also affect mouse TRPC4; shares compounds with TRPC6 inhibitor; HEK293 TRPC4/MOR, membrane potential dye fluorescence; channel activated by saturating DAMGO dose; inhibition, % at 10 µM; 42% of 920 active; AID 2776;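 active = compounds whose fluorescence signal differed from control wells by over 3 SD, either direction, in both duplicate plates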
TRPC4 spec – selectivity of TRPC6 inhibitors: effect on mouse TRPC4; 61% of 920 active; HEK293 TRPC4/mu-opioid, membrane potential fluorescence; activity change, negative = inhibition, % at 10 µM; shares compounds with TRPC6 inhibitor;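 active = rise or fall in signal beyond 3 SD of buffer-only wells in both replicate plates, either sign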;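 also: integrated kinetic ratio of fluorescence range over baseline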
HEK293 MPD ctr 2-1 – second check of TRPC6 inhibitor effects in parental HEK293 cells. 31% of 920 active. AID 2779. parental HEK293 membrane potential dye fluorescence; maximal acetylcholine challenge after compound addition. signal change vs control, % at 10 µM. shares compounds with TRPC6 inhibitor;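 active = membrane potential signal moving either way by over 3 SD of the maximum-effect control, in both duplicate plates, meaning non-specific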
HEK293 MPD ctr-1 – counter-screen for TRPC6 inhibitors: effect in parental HEK293 cells | shares compounds with TRPC6 inhibitor | parental HEK293 membrane potential dye fluorescence | membrane potential signal change, % at 10 µM | 60% of 920 active | AID 2780;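 active = membrane potential signal shifting up or down by more than 3 SD of buffer-only wells, on both duplicate plates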
HEK293 MPD ctr-2 – checks TRPC6 modulator effects in parental HEK293 cells; shares compounds with TRPC6 inhibitor; membrane potential dye fluorescence; membrane potential signal change, % at 10 µM; 51% of 2,400 active; AID 488924;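 active = membrane potential signal moves up or down beyond 5 SD from buffer-only wells, on both duplicate plates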
HEK293 MPD ctr 2-2 – second counter-screen for TRPC6 modulators: effect in parental HEK293 cells; inhibition, % at 10 µM; 14% of 2,400 active; shares compounds with TRPC6 inhibitor; membrane potential dye fluorescence; after compound, maximal acetylcholine stimulation; AID 488926;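 active = membrane potential signal drops by more than 5 SD from the mean control signal, in both duplicate plates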;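 also: plate controls were acetylcholine ECmax control wells for no effect and buffer only wells for full effect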
TRPC4/MOR mod – selectivity of TRPC6 modulators against mouse TRPC4; shares compounds with TRPC6 inhibitor; HEK293 TRPC4/mu-opioid, membrane potential fluorescence; percent change from control (negative = decrease, positive = increase), % at 10 µM; 69% of 2,400 active; AID 488927;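 active = membrane potential signal moved up or down beyond 5 SD of buffer control wells, in both duplicate plates, actives on both sides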;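 also: plate controls were assay buffer wells for no effect and DAMGO maximal-effect wells for full effect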
TRPC4/MOR inh 2 – mouse TRPC4 off-target activity of TRPC6 modulators, second screen | 55% of 2,400 active | shares compounds with TRPC6 inhibitor | inhibition, % at 10 µM | HEK293 TRPC4/mu-opioid, membrane potential dye fluorescence; stimulated with maximal-effect DAMGO | AID 488928;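 active = drop in membrane potential signal beyond 5 SD of the control wells in both duplicate plates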;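 also: TRPC4 counter screen for TRPC6 hits run under conditions tuned for TRPC6 not TRPC4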
TRPC6 inh conf – confirmation of mouse TRPC6 inhibitors; 43% of 3,300 active; inhibition, % at 10 µM; HEK293-TRPC6, membrane potential dye, ACh-evoked depolarization; shares compounds with TRPC6 inhibitor;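 active = fluorescence ratio falls more than 5 SD below the full-stimulation control mean, in both duplicate runs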;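 also: integrated fluorescence ratio of peak minus minimum over baseline after agonist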
TRPC6 act conf – mouse TRPC6 activator confirmation; shares compounds with TRPC6 inhibitor; activation, % at 10 µM; 11% of 2,800 active; HEK293-TRPC6 membrane potential dye fluorescence, FDSS;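 active = ratio signal rise beyond 5 SD above unstimulated control wells' mean, seen in both duplicate runs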;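 also: plate controls were buffer EC0 wells for no effect and acetylcholine ECmax response for full effect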
* hit, by the source's call.

Results for Cc1ccc(-c2nn(-c3ccccc3)cc2CO)cc1 ?
TRPC4 act: inactive; TRPC4 PAM: inactive; TRPC6 activator: inactive; TRPC4 block: inactive; TRPC6 inhibitor: inactive

What do the screens show for `Cc1ccc(Nc2c(-c3ccc(N4CCOCC4)cc3)nc3ncccn23)cc1C`?
TRPC4 act: inactive; TRPC4 PAM: inactive; TRPC6 activator: inactive; TRPC4 block: inactive; TRPC6 inhibitor: -6.1*; HEK293 MPD ctr-2: inactive; HEK293 MPD ctr 2-2: inactive; TRPC4/MOR mod: -26%*; TRPC4/MOR inh 2: 80%*; TRPC6 inh conf: inactive; TRPC6 act conf: inactive

What do the screens show for `CCOc1ccc(S(=O)(=O)NCc2ccc3c(c2)OCO3)cc1C(=O)O`?
TRPC4 act: inactive; TRPC4 PAM: inactive; TRPC6 activator: inactive; TRPC4 block: inactive; TRPC6 inhibitor: inactive

Results for O=C(NCCCNC(=O)c1ccccn1)c1ccc(Cl)cc1 ?
TRPC4 act: inactive; TRPC4 PAM: inactive; TRPC6 activator: inactive; TRPC4 block: inactive; TRPC6 inhibitor: inactive

Results for COc1ccc2[nH]c3c(c2c1)CCNC3C1CC=C(C)CC1 (centres undefined) ?
TRPC4 act: inactive; TRPC4 PAM: inactive; TRPC6 activator: inactive; TRPC4 block: inactive; TRPC6 inhibitor: -6.3*; HEK293 MPD ctr-2: inactive; HEK293 MPD ctr 2-2: inactive; TRPC4/MOR mod: inactive; TRPC4/MOR inh 2: 56%*; TRPC6 inh conf: 36%*; TRPC6 act conf: inactive

How did Cc1ccc(-c2ccc(OC(=O)c3ccc(=O)[nH]c3)c(C)c2)cc1 do in these assays?
TRPC4 act: inactive; TRPC4 PAM: inactive; TRPC6 activator: inactive; TRPC4 block: inactive; TRPC6 inhibitor: -5.1*; HEK293 MPD ctr-2: inactive; HEK293 MPD ctr 2-2: inactive; TRPC4/MOR mod: inactive; TRPC4/MOR inh 2: inactive; TRPC6 inh conf: inactive; TRPC6 act conf: inactive

How did CCc1cccc(NC(=O)c2cccc(S(=O)(=O)N3CCN(C)CC3)c2)c1 do in these assays?
TRPC4 act: inactive; TRPC4 PAM: inactive; TRPC6 activator: inactive; TRPC4 block: inactive; TRPC6 inhibitor: inactive

Results for O=C(COc1ccc(S(=O)(=O)N2CCCCC2)cc1Cl)N1CCOCC1 ?
TRPC4 act: inactive; TRPC4 PAM: inactive; TRPC6 activator: inactive; TRPC4 block: inactive; TRPC6 inhibitor: inactive

What do the screens show for `CCN(CC)CCNC(=O)Cn1nc(Cc2ccncc2)c2ccccc2c1=O`?
TRPC4 act: inactive; TRPC4 PAM: inactive; TRPC6 activator: inactive; TRPC4 block: inactive; TRPC6 inhibitor: -6.2*; HEK293 MPD ctr-2: inactive; HEK293 MPD ctr 2-2: inactive; TRPC4/MOR mod: inactive; TRPC4/MOR inh 2: inactive; TRPC6 inh conf: inactive; TRPC6 act conf: inactive

How did CCOC(=O)C1(Cc2cccc(F)c2)CCN(CCCn2cccn2)CC1 do in these assays?
TRPC4 act: inactive; TRPC4 PAM: inactive; TRPC6 activator: inactive; TRPC4 block: inactive; TRPC6 inhibitor: inactive

What do the screens show for `CN(C)c1cc(-c2ccccc2)nc(N)n1`?
TRPC4 act: inactive; TRPC4 PAM: inactive; TRPC6 activator: inactive; TRPC4 block: inactive; TRPC6 inhibitor: -6.5*; HEK293 MPD ctr-2: -72%*; HEK293 MPD ctr 2-2: inactive; TRPC4/MOR mod: -14%*; TRPC4/MOR inh 2: 51%*; TRPC6 inh conf: inactive; TRPC6 act conf: inactive

How did COc1ccc(NC(=O)Nc2nc(C)cc(C)n2)c(OC)c1 do in these assays?
TRPC4 act: inactive; TRPC4 PAM: inactive; TRPC6 activator: inactive; TRPC4 block: inactive; TRPC6 inhibitor: -5.4*; HEK293 MPD ctr-2: -75%*; HEK293 MPD ctr 2-2: inactive; TRPC4/MOR mod: -15%*; TRPC4/MOR inh 2: inactive; TRPC6 inh conf: inactive; TRPC6 act conf: inactive

Results for CC(/C=C/c1cccc([N+](=O)[O-])c1)=N/NC(=O)c1cccnc1 ?
TRPC4 act: inactive; TRPC4 PAM: inactive; TRPC6 activator: inactive; TRPC4 block: inactive; TRPC6 inhibitor: -5.9*; HEK293 MPD ctr-2: inactive; HEK293 MPD ctr 2-2: inactive; TRPC4/MOR mod: inactive; TRPC4/MOR inh 2: inactive; TRPC6 inh conf: inactive; TRPC6 act conf: inactive

How did CSc1nc2ccccc2n1Cc1c(Cl)cccc1Cl do in these assays?
TRPC4 act: inactive; TRPC4 PAM: inactive; TRPC6 activator: inactive; TRPC4 block: inactive; TRPC6 inhibitor: inactive

What do the screens show for `O=C(CN1CCOCC1)Nc1c2c(nc3ccccc13)N(Cc1ccccc1)CC2`?
TRPC4 act: inactive; TRPC4 PAM: inactive; TRPC6 activator: inactive; TRPC4 block: inactive; TRPC6 inhibitor: inactive
